Reference: ChEMBL document CHEMBL1944567, “Synthesis, biological evaluation, and molecular modeling of chalcone derivatives as potent inhibitors of Mycobacterium tuberculosis protein tyrosine phosphatases (PtpA and PtpB)” (J Med Chem, 2012)

How the values were obtained:
[1] = target: T1, Low molecular weight protein-tyrosine phosphatase A (Mycobacterium tuberculosis) (UniProt P9WIA1); assay: Inhibition of Mycobacterium tuberculosis PTP-A using p-nitrophenyl phosphate as substrate at 25 uM measured for 10 mins by spectrofluorimetry
T1 sequence (whole entry): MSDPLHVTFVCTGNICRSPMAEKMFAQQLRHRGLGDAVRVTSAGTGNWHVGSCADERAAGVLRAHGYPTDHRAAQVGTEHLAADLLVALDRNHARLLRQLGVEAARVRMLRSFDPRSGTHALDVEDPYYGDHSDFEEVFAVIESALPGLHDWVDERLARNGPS
How it was run: (§1)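 Single-point screen at 25 μM final compound, added from 1.0 × 10−3 M DMSO stock, with recombinant Mtb PtpA or PtpB (0.4 μg/μL final) in 20 mM imidazole pH 7.0 with 40 mM pNPP. Reaction started by adding enzyme. p-Nitrophenol release read at 410 nm every min for 10 min at 37 °C. Residual activity was taken from the absorbance difference between 6 and 2 min; two experiments, each in triplicate.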

[2] = target: T2, Phosphotyrosine-protein phosphatase PTPB (Mycobacterium tuberculosis) (UniProt P96830); assay: Inhibition of Mycobacterium tuberculosis PTP-B using p-nitrophenyl phosphate as substrate at 25 uM measured for 10 mins by spectrofluorimetry; how it was run: as §1
T2 sequence (whole entry): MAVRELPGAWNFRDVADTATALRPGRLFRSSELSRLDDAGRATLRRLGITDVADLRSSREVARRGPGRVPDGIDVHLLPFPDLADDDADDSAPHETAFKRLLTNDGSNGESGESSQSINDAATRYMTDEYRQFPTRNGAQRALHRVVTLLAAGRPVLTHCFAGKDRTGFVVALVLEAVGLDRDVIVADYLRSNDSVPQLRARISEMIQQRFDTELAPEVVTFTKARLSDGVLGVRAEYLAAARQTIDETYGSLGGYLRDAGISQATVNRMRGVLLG

[3] = Solubility of the compound; type: physicochemical

Row | Structure (SMILES) | inhibition [1] | inhibition [2] | solubility [3]
1 | COc1cc(OC)c(OC)cc1/C=C/C(=O)c1ccc2c(c1)OCO2 | 19% | 19% | soluble
2 | COc1cc(/C=C/C(=O)c2ccc3c(c2)OCO3)ccc1OCc1ccccc1 | 12% | 0% | soluble
3 | COc1ccc(/C=C/C(=O)c2ccc3c(c2)OCO3)cc1 | 17% | 11% | soluble
4 | O=C1COc2ccc(C(=O)/C=C/c3ccc4ccccc4c3)cc2N1 | 0% | 24% | soluble
5 | O=C(/C=C/c1cccc(Br)c1)c1ccc2ccccc2c1 | 0% | 20% | soluble
6 | O=C(/C=C/c1ccccc1)c1ccc2ccccc2c1 | 4% | 16% | soluble
7 | Cc1ccc(/C=C/C(=O)c2ccc3c(c2)OCO3)cc1 | 14% | 0% | soluble
8 | N#Cc1ccc(/C=C/C(=O)c2ccc3c(c2)OCO3)cc1 | 4% | 0% | soluble
9 | O=C(/C=C/c1cccc2ccccc12)c1ccc2c(c1)OCO2 | 8% | 0% | soluble
10 | O=C(/C=C/c1c(Cl)cccc1Cl)c1ccc2c(c1)OCO2 | 13% | 0% | soluble
11 | O=C(/C=C/c1ccc(C(F)(F)F)cc1)c1ccc2c(c1)OCO2 | 7% | 0% | soluble
12 | CCCCOc1ccc(/C=C/C(=O)c2ccc3ccccc3c2)cc1 | 8% | 17% | soluble
13 | COc1cc(OC)c(C(=O)/C=C/c2ccc3ccccc3c2)cc1OC | 22% | 14% | soluble
14 | COc1cc(/C=C/C(=O)c2ccc3c(c2)OCO3)cc(OC)c1OC | 5% | 0% | soluble
15 | COc1ccc(OC)c(/C=C/C(=O)c2ccc3ccccc3c2)c1 | 22% | 0% | soluble
16 | COc1ccc(OC)c(C(=O)/C=C/c2ccc(OCc3ccccc3)c(OC)c2)c1 | 12% | 16% | soluble
17 | COc1ccc(/C=C/C(=O)c2ccc3ccccc3c2)c(OC)c1OC | 0% | 0% | soluble
18 | O=C(/C=C/c1ccc(Cl)c(C(F)(F)F)c1)c1ccc2ccccc2c1 | 13% | 0% | soluble
19 | COc1cc(OC)c(/C=C/C(=O)c2ccc3c(c2)OCO3)c(OC)c1 | 5% | 0% | soluble
20 | O=C(/C=C/c1ccc2ccccc2c1)c1ccc2c(c1)OCO2 | 12% | 15% | soluble
21 | O=C(/C=C/c1cccc(Br)c1)c1ccc2c(c1)OCO2 | 5% | 0% | soluble

Row | Structure (SMILES) | inhibition [1] | inhibition [2] | solubility [3]
22 | O=C(/C=C/c1ccc(Cl)c(Cl)c1)c1ccc2ccccc2c1 | 11% | 28% | soluble
23 | COc1cc(OC)c(OC)cc1/C=C/C(=O)c1ccc2ccccc2c1 | 7% | 0% | soluble
24 | O=C(/C=C/c1ccc(Cl)cc1)c1ccc2ccccc2c1 | 13% | 27% | soluble
25 | O=C(/C=C/c1ccc(-c2ccccc2[N+](=O)[O-])o1)c1ccc2ccccc2c1 | 9% | 7% | soluble
26 | O=C(/C=C/c1cccc([N+](=O)[O-])c1)c1ccc2ccccc2c1 | 12% | 7% | soluble
27 | O=C(/C=C/c1c(Cl)cccc1Cl)c1ccc2ccccc2c1 | 16% | 0% | soluble
28 | O=C(/C=C/c1ccc2c(c1)OCO2)c1ccc2c(c1)OCO2 | 6% | 0% | soluble
29 | COc1cc(OC)cc(C(=O)/C=C/c2ccc3ccccc3c2)c1 | 0% | 10% | soluble
30 | O=C(/C=C/c1cc2ccccc2nc1Cl)c1ccc2c(c1)OCO2 | 19% | 0% | soluble
31 | COc1cccc(/C=C/C(=O)c2ccc3ccccc3c2)c1 | 10% | 0% | soluble
32 | COc1cc(OC)c(C(=O)/C=C/c2ccc3c(c2)OCO3)cc1OC | 8% | 29% | soluble
33 | N#Cc1ccc(/C=C/C(=O)c2ccc3ccccc3c2)cc1 | 21% | 20% | soluble
34 | COc1ccc2nc(Cl)c(/C=C/C(=O)c3ccc4ccccc4c3)cc2c1 | 22% | 17% | soluble
35 | O=C(/C=C/c1cc(Cl)cc(Cl)c1)c1ccc2ccccc2c1 | 19% | 29% | soluble
36 | COc1cc(/C=C/C(=O)c2ccc3ccccc3c2)ccc1OCc1ccccc1 | 5% | 0% | soluble
37 | O=C(/C=C/c1ccc2c(c1)OCO2)c1ccc2ccccc2c1 | 13% | 0% | soluble
38 | O=C(/C=C/c1ccc2ccccc2c1)c1cc(Cl)ccc1Cl | 0% | 20% | soluble
39 | O=C(/C=C/c1ccccc1)c1ccc2c(c1)OCO2 | 0% | 0% | soluble
40 | O=C(/C=C/c1ccc(F)cc1)c1ccc2c(c1)OCO2 | 0% | 0% | soluble
41 | COc1cccc(/C=C/C(=O)c2ccc3c(c2)OCO3)c1 | 10% | 0% | soluble
42 | COc1ccc(OC)c(/C=C/C(=O)c2ccc3c(c2)OCO3)c1 | 10% | 0% | soluble

Row | Structure (SMILES) | inhibition [1] | inhibition [2] | solubility [3]
43 | Cc1ccc(/C=C/C(=O)c2ccc3ccccc3c2)cc1 | 8% | 28% | soluble
44 | O=C(/C=C/c1ccc2ccccc2c1)c1ccc(Cl)c(Cl)c1 | 9% | 18% | soluble
45 | COc1cc(/C=C/C(=O)c2ccc3c(c2)OCO3)ccc1O | 0% | 0% | soluble
46 | O=C(/C=C/c1ccc(Br)cc1)c1ccc2ccccc2c1 | 8% | 24% | soluble
47 | CN(C)c1ccc(/C=C/C(=O)c2ccc3c(c2)OCO3)cc1 | 10% | 0% | soluble
48 | COc1cccc(C(=O)/C=C/c2ccc3ccccc3c2)c1 | 0% | 0% | soluble
49 | O=C(/C=C/c1ccc(F)cc1)c1ccc2ccccc2c1 | 13% | 14% | soluble
50 | O=C(/C=C/c1cccs1)c1ccc2c(c1)OCO2 | 7% | 0% | soluble
51 | O=C(/C=C/c1ccccc1Cl)c1ccc2c(c1)OCO2 | 5% | 0% | soluble
52 | COc1cc(/C=C/C(=O)c2ccc(Cl)s2)ccc1OCc1ccccc1 | 5% | 19% | soluble
53 | O=C(/C=C/c1ccc(Cl)c(C(F)(F)F)c1)c1ccc2c(c1)OCO2 | 0% | 0% | soluble
54 | O=C(/C=C/c1cccc(C(F)(F)F)c1)c1ccc2ccccc2c1 | 24% | 0% | soluble
55 | O=C(/C=C/c1ccc(-c2ccccc2[N+](=O)[O-])o1)c1ccc2c(c1)OCO2 | 19% | 10% | soluble
56 | O=C(/C=C/c1cccc(Cl)c1)c1ccc2c(c1)OCO2 | 23% | 0% | soluble
57 | O=C(/C=C/c1ccccc1F)c1ccc2ccccc2c1 | 23% | 0% | soluble
58 | COc1cccc(OC)c1/C=C/C(=O)c1ccc2c(c1)OCO2 | 4% | 0% | soluble
59 | O=C(/C=C/c1ccccc1Cl)c1ccc2ccccc2c1 | 0% | 13% | soluble
60 | COc1cc(OC)c(C(=O)/C=C/c2ccc3c(c2)OCO3)c(OC)c1 | 0% | 15% | soluble
61 | COc1ccc(/C=C/C(=O)c2ccc3c(c2)OCO3)cc1OC | 19% | 0% | soluble
